Experimental findings from ChEMBL document CHEMBL1143833, “Concentration-dependent synergy and antagonism within a triple antifungal drug combination against Aspergillus species: analysis by a new response surface model” (Antimicrob Agents Chemother, 2007) are described below.

≈ marks a conversion by molar mass, not a printed value. Some results are limits rather than exact numbers.

What all share (type): functional, organism-based
The test system of one test is Aspergillus terreus. Nature of the test: Antifungal activity against Aspergillus terreus by broth microdilution method. The conditions noted are these: for EC50: pooled result: one value given for 3 cell lines, strains, targets or settings. The gist of the method: (§1)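 RPMI 1640 with L-glutamine, no bicarbonate, buffered to pH 7.0 with 0.165 M MOPS. Conidial inoculum added to thawed plates. Incubated 48 h at 37°C, 95% humidity, plates unstacked. MIC taken as the lowest concentration with no visible growth. Growth also read at OD405 against conidium-free backgrounds, expressed as % of drug-free control. Run three times on separate days.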

Another test concerns Aspergillus flavus. Nature of the test: Antifungal activity against Aspergillus flavus by broth microdilution method. The gist of the method: as §1
A general note: Broth dilution looks for growth in wells or tubes with falling amounts of substance.

For another test, the system named is Aspergillus fumigatus. As to the kind of experiment: Antifungal activity against Aspergillus fumigatus by broth microdilution method. The gist of the method: as §1

One may read the MIC as the lowest concentration that inhibits growth of the organism. The low end stands for greater potency, the high end for weaker potency. By EC50 is commonly meant the concentration at which the effect is half-maximal. Low values mean a more potent agent, high ones a less potent agent. Consider `C[C@@H]1[C@H](O)[C@@H](C)/C=C/C=C/C=C/C=C/C=C/C=C/C=C/[C@H](O[C@@H]2O[C@H](C)[C@@H](O)[C@H](N)[C@@H]2O)C[C@@H]2O[C@](O)(C[C@@H](O)C[C@@H](O)[C@H](O)CC[C@@H](O)C[C@@H](O)CC(=O)O[C@H]1C)C[C@H](O)[C@H]2C(=O)O` [AMPHOTERICIN B], for which the MIC with Aspergillus terreus, against Aspergillus flavus and in the test on Aspergillus fumigatus was 0.5 µg/mL (≈ 0.541 µM) throughout. This compound also displayed an EC50 in the test with Aspergillus terreus of 0.44 µg/mL (≈ 0.476 µM).
Consider `CC[C@H](C)C[C@H](C)CCCCCCCCC(=O)N[C@H]1C[C@@H](O)[C@@H](NCCN)NC(=O)[C@@H]2[C@@H](O)CCN2C(=O)[C@H]([C@H](O)CCN)NC(=O)[C@H]([C@H](O)[C@@H](O)c2ccc(O)cc2)NC(=O)[C@@H]2C[C@@H](O)CN2C(=O)[C@H]([C@@H](C)O)NC1=O` [CASPOFUNGIN], for which the MIC in the test with Aspergillus terreus, in the test with Aspergillus flavus and with Aspergillus fumigatus was greater than 128 µg/mL in each case. In the test with Aspergillus terreus, this compound displayed an EC50 of 95.5 µg/mL (≈ 87.4 µM).
`C[C@@H](c1ncncc1F)[C@](O)(Cn1cncn1)c1ccc(F)cc1F` [VORICONAZOLE]: the MIC in the test on Aspergillus terreus, against Aspergillus flavus and against Aspergillus fumigatus was 0.25 µg/mL (≈ 0.716 µM) throughout. Moreover, the EC50 with Aspergillus terreus was found to be 0.23 µg/mL (≈ 0.658 µM).
